Where two headings read alike, the source gives them in different places.

Data set [1] concerns the target T1, HLA-A*02:01 (Homo sapiens, UniProt P04439, D140Y/D185E/D98H/E176V/E277Q/G131W/G231S/I119V/I121R/I166T/I218V/L300P/L318F/N151K/N90K/P208A/P217A/Q86G/Q94H/R138H/R169H/T345S). Type of data set: binding. Particulars: for peptide exchange (in words): NA9 for NV9-FITC on A2, 25 °C.
Another data set relates to A2/NA9. Kind of data set: Thermal stability by nanoscale differential scanning fluorimetry, A2/NA9. Set-up: species or system human. Conditions: for destabilization of A2 complex (in words): ethanediol, 20% DMSO, Table S5. An outline of the steps:
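Refolded, SEC-purified HLA-A2/peptide complex, 4 µM in citrate-phosphate buffer pH 7.6 (187.3 mM Na₂HPO₄, 6.35 mM citric acid). Mixed 1:1 with solvent or dipeptide at 2x test concentration in the same buffer, giving 2 µM complex. nanoDSF in capillaries: ex 280 nm, em 330 and 350 nm, ramp 1.0 °C/min from 15 or 20 °C to 80 °C.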

Data set [2] deals with T1, HLA-A*02:01. Type of data set: binding.
The next data set deals with β2m. The experiment in a line: Thermal stability by nanoscale differential scanning fluorimetry, β2m. More on the design: species or system human.
In a further data set the target is HLA-A*24:02 (Homo sapiens, UniProt P04439, D101N/D140Y/D185E/E176V/E190D/F33S/G103R/G107R/I119L/I121M/I306V/K335N/L105A/L180Q/L300P/N151K/N90K/Q86E/Q94H/R106L/R138H/R89G/T104I/T345S/V100E/W191G/Y123F). Type of data set: binding. Particulars: pre-bound TLn9, ethanol vs 10 mM GF, 25 °C. An outline of the steps:
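Complex (300 nM final) preincubated 15 min with the test compound or 10 mM dipeptide in 50 mM HEPES, 150 mM NaCl, pH 7.5. FITC-labeled incoming peptide added at 100 nM final. Exchange followed in real time by fluorescence anisotropy (ex 494 nm, em 517 nm) at 25 °C.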

For another data set, the target named is H-2K^b (Mus musculus, UniProt P01901). Type of data set: binding, murine. Conditions: pre-bound FAPGNYPAL
The target in another data set is HLA-B*07:02 (Homo sapiens, UniProt P01889). It is filed as binding. Particulars: pre-bound APGIRDHESA
A further data set relates to A2/IV9. The experiment in a line: Thermal stability by nanoscale differential scanning fluorimetry, A2/IV9. More on the design: species or system human. Conditions: no reagent.
For data set [3], the target named is disulfide-stabilized HLA-A*02:01 (Y84C/A139C) (Homo sapiens, UniProt P04439, D140Y/D185E/D98H/E176V/E277Q/G131W/G231S/I119V/I121R/I166T/I218V/L300P/L318F/N151K/N90K/P208A/P217A/Q86G/Q94H/R138H/R169H/T345S/A163C/Y108C). Type of data set: binding.
Data set [4] deals with disulfide-stabilized HLA-A*02:01 (Y84C/A139C) / beta-2 microglobulin, peptide-free (human). Kind of data set: fluorescence polarisation.
A further data set deals with A2/NV9. Kind of data set: Thermal stability by nanoscale differential scanning fluorimetry, A2/NV9. Set-up: species or system human. Particulars: no reagent.

On to `CCCO` [1-propanol], for which the “peptide exchange (in words)” value at HLA-A*02:01 [1] is listed as “ineffective”. The same measure, in the same setting: as for `CCC(C)O` (stereo not shown) [2-butanol], the entry is “ineffective”. For `C[S+](C)[O-]` [DMSO, Dimethylsulfoxide], in the data set with A2/NA9, the “destabilization of A2 complex (in words)” value was “destabilizes to an extent similar to 10% ethanol”. For `OCCO` [EDO, 1,2-Ethanediol], in the data set on A2/NA9, the “destabilization of A2 complex (in words)” value is listed as “destabilizes A2 only slightly”. Further, at HLA-A*02:01 [1], the “peptide exchange (in words)” value was “enhanced exchange only to a minor extent”.

Take `CCO` [EtOH, Ethanol]: the “peptide exchange (in words)” value on HLA-A*02:01 [2] is “considerably less than that of 10 mM GM”; at HLA-A*24:02, “dramatically superior to the dipeptide”; on H-2K^b, “also catalyzes exchange”; at HLA-B*07:02, “also catalyzes exchange”; on HLA-A*02:01 [1] it was 10% ethanol showed an acceleration similar to the dipeptide. Further, the Tm with β2m (20% solvent, β2m alone, citrate-phosphate buffer pH 7.6, 1.0 °C/min) worked out at 45 °C. Moreover, the ΔTm in the data set on β2m (β2m, 20% solvent vs no reagent) is −20.5 °C; in the data set with A2/NA9 (A2/NA9, 20% ethanol vs no reagent), −16.7 °C. At HLA-A*02:01 [1] (20% ethanol, 25, 32, 37 °C, less A2 available to bind the incoming peptide), the “lower endpoint anisotropy with temperature increase (in words)” value is recorded as “especially dramatic”. For `CO` [MeOH, Methanol], the “peptide exchange (in words)” value on HLA-A*02:01 [1] was 20% methanol was only slightly slower. Take ILKEPVHGV [IV9]: in the data set with A2/IV9, the “Tm of complex compared to β2m alone (in words)” value is listed as “not significantly different from those of β2m alone”. Turning to NLVPKTAMRAVATA [NA9-TAM], the “acceleration of dissociation by 20% ethanol” value in data set [3] was “about six-fold”. NLVPK_(TAMRA)VATA (peptide): the fold acceleration of dissociation by 20% ethanol (against no ethanol) in [4] came to 6 fold. Regarding NLVPMVATV [NV9], the “Tm of complex compared to β2m alone (in words)” value with A2/NV9 is “not significantly different from those of β2m alone”.

Values taken from article PMC9420430 (Current Research in Immunology, 2022).
